Measurements published in publication PMC5477668 (Journal of medicinal chemistry, 2017).
One block for each compound: values may come before it.

Assays:
PAD2 [1] = target: T1, PAD2 (Homo sapiens, UniProt Q9Y2J8); assay: PAD2 inactivation kinetics; assay type: biochemical; conditions: for fold more potent PAD2 inhibitor in vitro: than BB-Cl-amidine (4b); for PAD2 potency: as compared to BB-F-amidine (4a) and BB-Cl-amidine (4b); for fold increase in PAD2 potency and selectivity: relative to Cl-amidine; for PAD2-selectivity: up to, other isozyme not named; for fold decrease in PAD2 potency: compared to 30a
How it was run: (§1)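 Purified PAD enzyme (2.0 μM) was preincubated at 37 °C with various inactivator concentrations in 50 mM HEPES pH 7.6, 10 mM CaCl2 and 2 mM DTT. Aliquots taken over time were added to the same buffer containing 10 mM BAEE, run for 15 min, then quenched in liquid nitrogen. Citrulline was measured by COLDER. k_obs came from exponential decay fits, and k_inact and K_I from saturation fits. At least duplicate.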

HEK293T cells = assay: Cytotoxicity study; assay type: cell-based, human; conditions: than BB-Cl-amidine (4b)
How it was run: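 Human HEK293T cells were plated at 2.5 × 10⁶ cells/well. Next day they were exposed for 24 h to DMSO, Triton X-100, or a range of test-compound concentrations. Viability was read by XTT absorbance at 475 nm. EC50 came from an eight-point dose-response fit with range, slope factor and background terms.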

PAD1 = PAD1 inactivation kinetics; assay type: biochemical
How it was run: as §1

PAD4 = PAD4 inactivation kinetics; assay type: biochemical
How it was run: as §1

PAD2 [2] = target: T1, PAD2; assay: Target engagement assay with HEK293T/PAD2 cells; assay type: cell-based
HEK293T/PAD2 cells = assay: Cellular uptake assay; assay type: in vitro ADME, human
How it was run: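 HEK293T/PAD2 cells in HBS with 2 mM CaCl2 were treated with 0.5 μM ionomycin and test compound at 25 μM, as in the target engagement protocol. Cells were scraped, washed 4× with HBS, extracted in acetonitrile by sonication for 1 h at 0 °C, then cleared, filtered and analysed by LCMS. Analyte peak area was compared with the peak area of 25 μM compound injected directly.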

[3] = as compared to BB-F-amidine (4a)
[4] = as compared to BB-Cl-amidine (4b)

T1 sequence (Q9Y2J8 whole entry): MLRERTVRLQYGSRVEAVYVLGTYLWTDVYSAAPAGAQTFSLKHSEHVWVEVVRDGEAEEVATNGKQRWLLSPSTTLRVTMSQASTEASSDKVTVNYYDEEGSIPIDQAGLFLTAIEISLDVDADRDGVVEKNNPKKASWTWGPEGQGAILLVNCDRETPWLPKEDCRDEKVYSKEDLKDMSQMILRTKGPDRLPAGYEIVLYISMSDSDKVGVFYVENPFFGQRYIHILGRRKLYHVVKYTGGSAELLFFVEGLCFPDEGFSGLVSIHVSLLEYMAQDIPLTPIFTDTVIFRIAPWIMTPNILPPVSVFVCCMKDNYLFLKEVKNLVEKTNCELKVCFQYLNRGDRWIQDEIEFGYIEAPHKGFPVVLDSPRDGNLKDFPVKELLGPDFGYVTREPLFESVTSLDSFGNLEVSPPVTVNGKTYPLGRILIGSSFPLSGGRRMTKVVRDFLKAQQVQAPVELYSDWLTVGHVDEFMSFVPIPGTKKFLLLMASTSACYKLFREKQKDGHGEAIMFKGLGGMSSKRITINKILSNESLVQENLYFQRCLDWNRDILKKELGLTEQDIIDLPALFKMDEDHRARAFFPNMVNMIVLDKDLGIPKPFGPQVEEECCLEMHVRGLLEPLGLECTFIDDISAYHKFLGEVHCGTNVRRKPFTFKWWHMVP

Compound: N=C(CF)NCCC[C@H](NC(=O)c1ccccc1C(=O)O)c1nc2ccccc2[nH]1 [9a]
fold increase in PAD1 inhibition (PAD1; [3]): 18 fold | PAD2 potency (PAD2 [1]): relatively unaffected | fold increase in PAD4 inhibition (PAD4; [3]): 6.5 fold

Compound: CCn1c([C@H](CCCNC(=N)CF)NC(=O)c2cccc3c2C(=O)NC3)nc2ccccc21 [16a]
fold increase in PAD2 inhibition (PAD2 [1]; as compared to 9a): ~ 41 fold | fold increase in PAD2 inhibition (PAD2 [1]; [3]): ~ 51 fold | occupancy of PAD2 (PAD2 [2]; at 25 μM, HEK293T/PAD2 cells): roughly half as potent

Compound: COc1cccc2c1nc([C@H](CCCNC(=N)CF)NC(=O)c1cccc3c1C(=O)NC3)n2C [30a]
fold increase in PAD2 potency and selectivity (PAD2 [1]): > 100 fold | fold more potent PAD2 inhibitor in vitro (PAD2 [1]): 12–50 fold | PAD2-selectivity (PAD2 [1]): up to 106 fold | fold more compound able to enter HEK293T cells (HEK293T/PAD2 cells; than 41a): 6 fold | fold less cytotoxic (HEK293T cells): > 30 fold

Compound: CCn1c([C@H](CCCNC(=N)CF)NC(=O)c2ccccc2C(=O)O)nc2ccccc21 [11a]
fold increase in PAD2 inhibition (PAD2 [1]; [3]): 26 fold

Compound: N=C(CCl)NCCC[C@H](NC(=O)c1ccccc1C(=O)O)c1nc2ccccc2[nH]1 [9b]
fold increase in PAD1 inhibition (PAD1; [4]): 1.8 fold | PAD2 potency (PAD2 [1]): relatively unaffected | fold increase in PAD4 inhibition (PAD4; [4]): 2.3 fold

Compound: N=C(CF)NCCC[C@H](NC(=O)c1cccc2c1C(=O)NC2)c1nc2ccccc2[nH]1 [14a]
fold increase in PAD2 inhibition (PAD2 [1]; as compared to 9a): ~ 7 fold | fold increase in PAD2 inhibition (PAD2 [1]; [3]): ~ 9 fold | fold increase in PAD4 inhibition (PAD4; as compared to 9a): ~ 1.4 fold

Compound: N=C(CF)NCCC[C@H](NC(=O)c1ccc(-c2ccccc2)cc1)c1nc2ccccc2[nH]1 [4a]
fold less potent in the target engagement assay (PAD2 [2]; than BB-Cl-amidine (4b)): ~ 3 fold

Further lines, with some results ahead:

fold more potent PAD2 inhibitor in vitro (PAD2 [1]): 12–50 fold
Compound: COc1ccc2c(c1)nc([C@H](CCCNC(=N)CF)NC(=O)c1cccc3c1C(=O)NC3)n2C [37a]
fold less cytotoxic (HEK293T cells): > 30 fold

fold decrease in PAD2 potency (PAD2 [1]): ~ 2 fold | fold more potent PAD2 inhibitor in vitro (PAD2 [1]): 12–50 fold
Compound: CCOc1cccc2c1nc([C@H](CCCNC(=N)CF)NC(=O)c1cccc3c1C(=O)NC3)n2C [32a]
fold less cytotoxic (HEK293T cells): > 30 fold

fold decrease in PAD2 potency (PAD2 [1]): ~ 2 fold
Compound: CCOc1cccc2c1nc([C@H](CCCNC(=N)CCl)NC(=O)c1cccc3c1C(=O)NC3)n2C [32b]

fold increase in PAD2 inhibition (PAD2 [1]; [3]): > 300 fold | fold increase in PAD2 potency and selectivity (PAD2 [1]): > 100 fold | PAD2-selectivity (PAD2 [1]): up to 106 fold | fold less compound internalized by the cell (HEK293T/PAD2 cells; than unsubstituted lactams 30a, 31a, 32a, and 37a, mass spectrometry): ~ 6 fold
Compound: CCN1Cc2cccc(C(=O)N[C@@H](CCCNC(=N)CF)c3nc4c(OC)cccc4n3C)c2C1=O [41a]

fold increase in PAD2 potency and selectivity (PAD2 [1]): > 100 fold | PAD2-selectivity (PAD2 [1]): up to 106 fold
Compound: COc1cccc2c1nc([C@H](CCCNC(=N)CF)NC(=O)c1cccc3c1C(=O)N(C)C3)n2C [49a]

fold decrease in PAD2 potency (PAD2 [1]): 4 fold | fold more potent PAD2 inhibitor in vitro (PAD2 [1]): 12–50 fold
Compound: CCn1c([C@H](CCCNC(=N)CF)NC(=O)c2cccc3c2C(=O)NC3)nc2c(OC)cccc21 [31a]
fold less cytotoxic (HEK293T cells): > 30 fold
